# Reference: ChEMBL document CHEMBL1149318, “(Z)- and (E)-[2-Fluoro-2-(hydroxymethyl)cyclopropylidene]methylpurines and -pyrimidines, a new class of methylenecyclopropane analogues of nucleosides: synthesis and antiviral activity” (J Med Chem, 2004)
# Key:
# [1] = Cytotoxicity against HFF cells by neutral red uptake assay; format: cell-based; settings: human
# In short: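 Human foreskin fibroblast (HFF) cultures, as used for the HCMV assays, exposed to analogues. Cytotoxicity read by neutral red uptake.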
# [2] = Cytotoxicity against Daudi cells; format: cell-based; settings: human
# [3] = test system: CCRF-CEM; assay: Cytotoxicity against CEM cells; format: functional; settings: Homo sapiens
# [4] = test system: Human alphaherpesvirus 1; assay: Inhibition of HSV1 in HFF cells by CPE assay; format: functional, organism-based; settings: Human alphaherpesvirus 1, HFF
# In short: (§1)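 Cytopathic effect inhibition assay in HFF culture (HCMV AD169; HSV-1 and HSV-2). Cytotoxicity by neutral red uptake.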
# [5] = test system: Human betaherpesvirus 5; assay: Inhibition of HCMV AD169 replication in HFF cells by CPE inhibition assay; format: functional, organism-based; settings: Human betaherpesvirus 5, AD169, HFF; in short: as §1
# [6] = Cytotoxicity against HFF cells by visual cytotoxicity; format: cell-based; settings: human
# In short: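 HFF cultures exposed to analogues. Cytotoxicity scored visually.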
# [7] = test system: Human alphaherpesvirus 1; assay: Inhibition of HSV1 in Vero cells by plaque reduction assay; settings: Human alphaherpesvirus 1, Vero
# [8] = Cytotoxicity against MT2 cells; format: cell-based; settings: human
# In short: (§2)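 Uninfected MT-2 (2 × 10^3 cells) or MT-4 (3 × 10^4 cells) cultured with analogues. Viability read by MTT assay after day 7 (MT-2) or day 5 (MT-4). Run in duplicate.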
# [9] = test system: Human gammaherpesvirus 4; assay: Inhibition of EBV replication in H1 cells by DNA hybridization assay; format: functional, organism-based; settings: human gammaherpesvirus 4, H1
# In short: (§3)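 EBV DNA hybridization assay in Daudi or H-1 cells; EC50 derived from viral DNA signal. Cytotoxicity for these EBV assays measured in CEM cells.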
# [10] = Inhibition of HSV2 in Vero cells by plaque reduction assay; format: cell-based; settings: Chlorocebus sabaeus
# In short: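 Plaque reduction assay in Vero cells with HSV-1 or HSV-2.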
# [11] = test system: Human gammaherpesvirus 4; assay: Inhibition of EBV replication in Daudi cells by VCA ELISA; format: functional, organism-based; settings: human gammaherpesvirus 4, Daudi
# In short: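 Viral capsid antigen (VCA) ELISA in Daudi cells; EC50 from capsid antigen signal. Cytotoxicity measured in CEM cells.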
# [12] = test system: Human alphaherpesvirus 1; assay: Inhibition of HSV1 replication in BSC1 cells by ELISA; format: functional, organism-based; settings: Human alphaherpesvirus 1, BSC-1
# In short: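 HSV-1 in BSC-1 cells, read by ELISA; cytotoxicity determined in KB cells.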
# [13] = Cytotoxicity against Vero cells; format: cell-based; settings: chlorocebus sabaeus
# [14] = test system: Human alphaherpesvirus 2; assay: Inhibition of HSV2 in HFF cells by CPE assay; format: functional, organism-based; settings: Human alphaherpesvirus 2, HFF; in short: as §1
# [15] = test system: Human gammaherpesvirus 4; assay: Inhibition of EBV replication in Daudi cells by DNA hybridization assay; format: functional, organism-based; settings: human gammaherpesvirus 4, Daudi; in short: as §3
# [16] = test system: Human betaherpesvirus 5; assay: Inhibition of HCMV Towne replication in HFF cells by plaque reduction assay; format: functional, organism-based; settings: Human betaherpesvirus 5, Towne
# In short: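 Plaque reduction assay in HFF culture with HCMV Towne strain; cytotoxicity by neutral red uptake.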
# [17] = test system: Human immunodeficiency virus 1; assay: Inhibition of HIV1 LAI replication in MT2 by CPE assay; format: functional, organism-based; settings: Human immunodeficiency virus 1, LAI
# In short: (§4)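 HIV-1 LAI, 100 TCID50, used to infect MT-2 (2 × 10^3) or MT-4 (3 × 10^4) cells, which are then cultured with test analogue. EC50 read by MTT assay on day 7 (MT-2) or day 5 (MT-4). Assays run in duplicate.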
# [18] = test system: Human alphaherpesvirus 3; assay: Inhibition of VZV replication in HFF cells by CPE assay; format: functional, organism-based; settings: Human alphaherpesvirus 3, HFF
# [19] = test system: Hepatitis B virus; assay: Inhibition of HBV replication in 2.2.15 cells by DNA hybridization assay; format: functional, organism-based; settings: HepG2 2.2.15
# In short: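 HBV in 2.2.15 cells; viral DNA quantified by DNA hybridization to give EC50.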
# [20] = Cytotoxicity against HFF cells; format: cell-based; settings: human
# [21] = Cytotoxicity against MT4 cells; format: cell-based; settings: human; in short: as §2
# [22] = test system: Human immunodeficiency virus 1; assay: Inhibition of HIV1 LAI replication in MT4 by CPE assay; format: functional, organism-based; settings: Human immunodeficiency virus 1, LAI; in short: as §4
# [23] = test system: Murid betaherpesvirus 1; assay: Inhibition of MCMV replication in MFF cells by plaque reduction assay; format: functional, organism-based; settings: Murid betaherpesvirus 1, MFF
# In short: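 MCMV in MEF cells by plaque reduction.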
# [24] = Cytotoxicity against MFF cells; format: cell-based; settings: mouse
SMILES,CC50 [1],CC50 [2],CC50 [3],EC50 [4],EC50 [5],CC50 [6],EC50 [7],CC50 [8],EC50 [9],EC50 [10],EC50 [11],EC50 [12],CC50 [13],EC50 [14],EC50 [15],EC50 [16],EC50 [17],EC50 [18],EC50 [19],CC50 [20],other results
Nc1ccn(/C=C2\CC2(F)CO)c(=O)n1 (stereo unspecified),> 474 µM,> 237 µM,> 100 µM,> 80 µM,> 474 µM,> 100 µM,> 50 µM,> 100 µM,> 20 µM,> 50 µM,760 nM,> 100 µM,> 100 µM,> 80 µM,94.8 µM,> 100 µM,> 100 µM,14.7 µM,> 20 µM,> 400 µM,–
Nc1ncnc2c1ncn2/C=C1/CC1(F)CO (stereo unspecified),> 425 µM,> 213 µM,> 100 µM,> 80 µM,6 µM,> 100 µM,> 50 µM,> 100 µM,13.8 µM,> 50 µM,1450 nM,> 100 µM,> 100 µM,> 80 µM,–,3.6 µM,12 µM,14 µM,> 20 µM,> 400 µM,CC50 [21]: > 100 µM; EC50 [22]: 22 µM; EC50 [23]: 69.3 µM; CC50 [24]: > 425 µM
Cc1cn([C@H]2C[C@H](N=[N+]=[N-])[C@@H](CO)O2)c(=O)[nH]c1=O [ZIDOVUDINE],–,–,–,–,–,–,–,> 10 µM,–,–,–,–,–,–,–,–,0.02 µM,–,–,–,–
Nc1nc2c(ncn2/C=C2/CC2(F)CO)c(=O)[nH]1 (stereo unspecified),> 398 µM,> 199 µM,> 100 µM,> 80 µM,> 79.6 µM,> 100 µM,> 50 µM,> 100 µM,> 20 µM,> 50 µM,4800 nM,> 100 µM,> 100 µM,> 80 µM,–,> 100 µM,> 100 µM,> 79.6 µM,> 20 µM,> 400 µM,–
Nc1ncnc2c1ncn2/C=C1\CC1(F)CO (stereo unspecified),> 417 µM,> 209 µM,> 100 µM,> 80 µM,> 16.7 µM,> 100 µM,> 50 µM,> 100 µM,–,> 50 µM,–,30 µM,> 100 µM,> 80 µM,–,20 µM,2.3 µM,> 83.4 µM,15 µM,> 400 µM,CC50 [21]: > 100 µM; EC50 [22]: 7.6 µM
Nc1nc2c(ncn2COC(CO)CO)c(=O)[nH]1 [GANCICLOVIR],> 392 µM,–,–,–,2.2 µM,> 100 µM,> 50 µM,–,–,–,–,–,–,–,–,2.1 µM,–,–,–,–,–
Cc1cn(/C=C2\CC2(F)CO)c(=O)[nH]c1=O (stereo unspecified),> 442 µM,> 221 µM,> 100 µM,> 80 µM,> 442 µM,> 100 µM,> 50 µM,> 100 µM,> 20 µM,> 50 µM,> 221000 nM,40 µM,> 100 µM,> 80 µM,–,> 100 µM,> 100 µM,> 442 µM,> 20 µM,> 400 µM,–
Nc1nc2c(ncn2COCCO)c(=O)[nH]1 [ACYCLOVIR],–,> 222 µM,–,–,–,–,–,–,–,–,–,10 µM,–,–,5.3 µM,–,–,–,–,> 444 µM,–
Nc1ccn([C@@H]2CS[C@H](CO)O2)c(=O)n1 [LAMIVUDINE],–,–,> 100 µM,–,–,–,–,–,–,–,–,–,–,–,–,–,–,–,–,–,–
Nc1nc2c(ncn2/C=C2\CC2(F)CO)c(=O)[nH]1 (stereo unspecified),> 398 µM,> 199 µM,> 100 µM,> 80 µM,> 79.6 µM,> 100 µM,> 50 µM,> 100 µM,> 20 µM,> 50 µM,< 320 nM,90 µM,> 100 µM,> 80 µM,–,> 100 µM,> 100 µM,> 79.6 µM,> 20 µM,> 400 µM,–
Cc1cn(/C=C2/CC2(F)CO)c(=O)[nH]c1=O (stereo unspecified),> 442 µM,> 221 µM,> 100 µM,> 80 µM,> 442 µM,> 100 µM,> 50 µM,> 100 µM,2.5 µM,> 50 µM,51700 nM,2.5 µM,> 100 µM,> 80 µM,4.4 µM,> 100 µM,> 100 µM,0.62 µM,> 20 µM,> 400 µM,–
Nc1ccn(/C=C2/CC2(F)CO)c(=O)n1 (stereo unspecified),> 474 µM,> 237 µM,> 100 µM,> 80 µM,> 474 µM,> 100 µM,> 50 µM,> 100 µM,> 20 µM,> 50 µM,< 380 nM,> 100 µM,> 100 µM,> 80 µM,28.4 µM,> 100 µM,> 100 µM,0.62 µM,> 20 µM,> 400 µM,–
